Experimental data gathered from unrelated publications.
Lines come from different studies, so protocols differ.
Cell line: Vero
Effect on: cell growth or viability

Compound	assay	setting	IC50
Cc1ccc2c(-c3cc4c(CNCc5cccnc5)cnc(C)c4o3)cc(=O)oc2c1C	MTT	72 h	98.5 µM
Clc1ccc(-c2nnc(Nc3ccc(C4=NNC(c5ccc(Cl)cc5)C4)cc3)c3ccccc23)cc1 (stereo not shown)	–	–	4.25 µM
COc1cc(NC(=O)C2=C(C)NC(C)=C(C(=O)Nc3cc(OC)c(Cl)cc3OC)C2c2cccc(Cl)c2)c(OC)cc1Cl	MTT	–	28.4 µM
Cc1ccc2c(-c3cc4c(CN5CCN(Cc6ccccn6)CC5)cnc(C)c4o3)cc(=O)oc2c1	MTT	72 h	60.4 µM
O=C(CN1C(=O)SC(=Cc2ccc(Cl)cc2Cl)C1=O)Nc1ccc(C(=O)NNC(=O)c2ccccc2)cc1	MTS	–	3.97 µM
COc1ccc(NC(=O)C2=C(C)NC(C)=C(C(=O)Nc3ccc(OC)cc3OC)C2c2ccco2)c(OC)c1	MTT	–	51.6 µM
COc1ccc(C2CC(c3ccc(Nc4nnc(-c5ccc(Cl)cc5)c5ccccc45)cc3)=NN2)cc1 (stereo not shown)	–	–	3.22 µM
COc1ccc(NC(=O)C2=C(C)NC(C)=C(C(=O)Nc3ccc(OC)cc3OC)C2c2ccc(Cl)cc2)c(OC)c1	MTT	–	76.4 µM
O=c1nc(-c2ccc(Nc3nnc(-c4ccc(Cl)cc4)c4ccccc34)cc2)cc(-c2ccc(Cl)cc2)[nH]1	–	–	3 µM
COc1ccc(NC(=O)C2=C(C)NC(C)=C(C(=O)Nc3cc(OC)c(Cl)cc3OC)C2c2ccc(O)cc2)c(OC)c1 (stereo not shown)	MTT	–	60.2 µM
Cc1cc(C)n(-c2ccc(NC(=O)Cn3c(=O)c4cc(I)ccc4n(Cc4ccccc4)c3=O)cc2)n1	–	–	45.5 µM
COc1cc(NC(=O)C2=C(C)NC(C)=C(C(=O)Nc3cc(OC)c(Cl)cc3OC)C2c2ccccc2)c(OC)cc1Cl	MTT	–	42.2 µM
O=c1nc(-c2ccc(Nc3nnc(-c4ccc(Cl)cc4)c4ccccc34)cc2)cc(-c2ccccc2)[nH]1	–	–	4 µM
COC(=O)c1ccc(NC(=O)Cn2c(=O)c3cc(I)ccc3n(Cc3ccccc3)c2=O)cc1	–	–	50.2 µM
Cc1ncc(CN2CCN(Cc3ccccn3)CC2)c2cc(C(=O)c3ccc4c(c3)OCCO4)oc12	MTT	72 h	50.1 µM
CNC(=O)c1ccc(NC(=O)Cn2c(=O)c3cc(I)ccc3n(Cc3ccccc3)c2=O)cc1	–	–	46.9 µM
Oc1ccccc1C1CC(c2ccc(Nc3nnc(-c4ccc(Cl)cc4)c4ccccc34)cc2)=NN1 (stereo not shown)	–	–	4.11 µM
CS(=O)(=O)CCNCc1ccc(-c2ccc3ncnc(Nc4ccc(OCc5cccc(F)c5)c(Cl)c4)c3c2)o1	MTT	–	17.5 µM
NNC(=O)c1ccc(NC(=O)Cn2c(=O)c3cc(I)ccc3n(Cc3ccccc3)c2=O)cc1	–	–	52.1 µM
